Laboratory results: ChEMBL document CHEMBL4004830 (J Med Chem, 2017)
Activity calls are given as the source filed them. No cut-off for these calls is given here.

What was measured:
[1] = molecular target: Cyclin-dependent kinase 4/cyclin D1 (Homo sapiens, UniProt P11802); experiment: Inhibition of CDK4/cyclin D1 (unknown origin) in presence of [gamma-33P]-ATP […]; format: protein-complex assay; conditions: read-out: Ki(app)
CDK6/cyclin D3 = CDK6/cyclin D3 (Homo sapiens, UniProt Q00534); experiment: Inhibition of CDK6/cyclin D3 (unknown origin) in presence of [gamma-33P]-ATP […]; format: protein-complex assay; conditions: read-out: Ki(app)
[2] = molecular target: Cyclin-dependent kinase 1/cyclin B1 (Homo sapiens) (UniProt P06493+P14635); experiment: Inhibition of CDK1/cyclin B (unknown origin) in presence of [gamma-33P]-ATP […]; format: protein-complex assay
[3] = molecular target: Cyclin-dependent kinase 7/ cyclin H (Homo sapiens) (UniProt P51946+P50613); experiment: Inhibition of CDK7/cyclin H (unknown origin) in presence of [gamma-33P]-ATP […]; format: protein-complex assay
Cytochrome P450 3A4 = Cytochrome P450 3A4 (Homo sapiens, UniProt P08684); experiment: Inhibition of CYP3A4 in human liver microsomes using midazolam as substrate in presence of NADPH; format: ADME
Summary of the method: (§1)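 Human liver microsomes with NADPH and isoform-specific probe substrate (midazolam CYP3A4, dextromethorphan CYP2D6, ethoxyresorufin CYP1A, tolbutamide CYP2C9, mephenytoin CYP2C19); IC50 reported in µM.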

Cytochrome P450 1A2 = Cytochrome P450 1A2 (Homo sapiens, UniProt P05177); experiment: Inhibition of CYP1A2 in human liver microsomes using ethoxyresorufin as substrate in presence of NADPH; format: ADME; summary of the method: as §1
[4] = Octanol/aqueous buffer partition co-efficient, log D of the compound at pH 7.4 by shake-flask method; format: physicochemical
[5] = Apparent permeability co-efficient from basolateral to apical side in human Caco2 cells; format: ADME, cell-based; conditions: Caco-2
Summary of the method: (§2)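 Caco-2 monolayer assay measuring the apparent permeability coefficient (P_app, 10^-6 cm/s) in the A→B and B→A directions. Efflux ratio is the mean P_app B-A divided by the mean P_app A-B.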

[6] = Efflux ratio of apparent permeability co-efficient from basolateral to apical side over apical to basolateral side in human Caco2 cells; format: ADME, cell-based; conditions: Caco-2; summary of the method: as §2
[7] = Volume of distribution at steady state in albino Wistar rat at 5 mg/kg, iv up to 24 hrs by LC-MS/MS analysis; format: ADME, organism-based; conditions: in vivo, read-out: Vdss
Summary of the method: (§3)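 Single-dose pharmacokinetics in male animals: albino Wistar rats given 5 mg/kg IV or 20 mg/kg PO, and BALB/c mice given 2 mg/kg IV or 10 mg/kg PO.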

[8] = Tmax in albino Wistar rat at 20 mg/kg administered via oral gavage measured up to 24 hrs by LC-MS/MS analysis; format: ADME, organism-based; conditions: in vivo; summary of the method: as §3
[9] = Oral bioavailability in albino Wistar rat at 20 mg/kg measured up to 24 hrs by LC-MS/MS analysis; format: ADME, organism-based; conditions: in vivo; summary of the method: as §3
[10] = Clearance in BALB/c mouse at 2 mg/kg, iv up to 24 hrs by LC-MS/MS analysis; format: ADME, organism-based; conditions: in vivo
[11] = Volume of distribution at steady state in BALB/c mouse at 2 mg/kg, iv up to 24 hrs by LC-MS/MS analysis; format: ADME, organism-based; conditions: in vivo, read-out: Vdss; summary of the method: as §3
[12] = AUC (0 to t) in BALB/c mouse at 2 mg/kg, iv up to 24 hrs by LC-MS/MS analysis; format: ADME, organism-based; parameters: dose 2 mg/kg, time < 24 hr, route intravenous; conditions: in vivo
[13] = Cmax in BALB/c mouse at 2 mg/kg, iv up to 24 hrs by LC-MS/MS analysis; format: ADME, organism-based; parameters: dose 2 mg/kg, route intravenous; conditions: in vivo
[14] = Half life in BALB/c mouse at 2 mg/kg, iv up to 24 hrs by LC-MS/MS analysis; format: ADME, organism-based; conditions: in vivo
Summary of the method: (§4)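 Single-dose pharmacokinetics in male BALB/c mice, 2 mg/kg IV or 10 mg/kg PO.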

[15] = Oral bioavailability in BALB/c mouse at 10 mg/kg measured up to 24 hrs by LC-MS/MS analysis; format: ADME, organism-based; conditions: in vivo; summary of the method: as §3
[16] = Half life in BALB/c mouse at 10 mg/kg administered via oral gavage measured up to 24 hrs by LC-MS/MS analysis; format: ADME, organism-based; conditions: in vivo; summary of the method: as §4
MV4-11 [17] = experiment: Antitumor activity against human MV4-11 cells xenografted in nude BALB/c mouse assessed as median survival time at 100 mg/kg, po qd administered for 33 consecutive days and left untreated for another 50 days (reference value: 33 days); format: functional
MV4-11 [18] = experiment: Antitumor activity against human MV4-11 cells xenografted in nude BALB/c mouse assessed as tumor volume at 100 mg/kg, po qd administered for 33 consecutive days measured on day 31; format: functional
MV4-11 [19] = experiment: Antitumor activity against human MV4-11 cells xenografted in nude BALB/c mouse assessed as tumor growth inhibition at 100 mg/kg, po qd administered for 33 consecutive days measured on day 50; format: functional, organism-based
Mus musculus = experiment: Toxicity in nude BALB/c mouse xenografted with human MV4-11 cells assessed as overt toxicity at 100 mg/kg, po qd for 33 consecutive days and left untreated for another 50 days; format: organism-based; conditions: in vivo, 1200 h
[20] = molecular target: LIM domain kinase 1 (Homo sapiens) (UniProt P53667); experiment: Inhibition of full-length human LIMK1 (1 to 647 amino acid residues) expressed in bacterial expression system at 1 uM in presence of [gamma-33P]-ATP […]
Summary of the method: (§5)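 Broad kinome panel of 369 kinases screened at 1 µM test concentration.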

[21] = molecular target: Dual specificity tyrosine-phosphorylation-regulated kinase 3 (Homo sapiens) (UniProt O43781); experiment: Inhibition of DYRK3 (unknown origin) at 1 uM in presence of [gamma-33P]-ATP […]; summary of the method: as §5
MV4-11 [22] = experiment: Cell cycle arrest in human MV4-11 cells assessed as accumulation at S phase at 0.04 uM after 24 hrs by propidium iodide staining based flow cytometry (reference value: 19.07%); format: functional
MV4-11 [23] = experiment: Cell cycle arrest in human MV4-11 cells assessed as accumulation at G2/M phase at 0.04 uM after 24 hrs by propidium iodide staining based flow cytometry (reference value: 17.94%); format: functional
MV4-11 [24] = experiment: Cell cycle arrest in human MV4-11 cells assessed as accumulation at sub-G1 phase at 0.20 uM after 24 hrs by propidium iodide staining based flow cytometry (reference value: 1.99%); format: functional
MV4-11 [25] = experiment: Cell cycle arrest in human MV4-11 cells assessed as accumulation at G2/M phase at 0.20 uM after 24 hrs by propidium iodide staining based flow cytometry (reference value: 17.94%); format: functional
MV4-11 [26] = experiment: Cell cycle arrest in human MV4-11 cells assessed as accumulation at G1 phase at 0.40 uM after 24 hrs by propidium iodide staining based flow cytometry (reference value: 61.01%); format: functional
MV4-11 [27] = experiment: Cell cycle arrest in human MV4-11 cells assessed as accumulation at S phase at 0.40 uM after 24 hrs by propidium iodide staining based flow cytometry (reference value: 19.07%); format: functional
MV4-11 [28] = experiment: Cell cycle arrest in human MV4-11 cells assessed as accumulation at G2/M phase at 0.40 uM after 24 hrs by propidium iodide staining based flow cytometry (reference value: 17.94%); format: functional
MV4-11 [29] = experiment: Effect on total Rb protein levels in human MV4-11 cells at GI50 after 12 to 24 hrs by Western blot analysis; format: cell-based
Summary of the method: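 MV4-11 cells were treated for 12 or 24 h, then analysed by Western blot for Rb, including phospho-Ser780. β-Actin served as the loading control. Data are representative of two independent experiments.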

Sequence of CDK6/cyclin D3 (P30281 whole entry): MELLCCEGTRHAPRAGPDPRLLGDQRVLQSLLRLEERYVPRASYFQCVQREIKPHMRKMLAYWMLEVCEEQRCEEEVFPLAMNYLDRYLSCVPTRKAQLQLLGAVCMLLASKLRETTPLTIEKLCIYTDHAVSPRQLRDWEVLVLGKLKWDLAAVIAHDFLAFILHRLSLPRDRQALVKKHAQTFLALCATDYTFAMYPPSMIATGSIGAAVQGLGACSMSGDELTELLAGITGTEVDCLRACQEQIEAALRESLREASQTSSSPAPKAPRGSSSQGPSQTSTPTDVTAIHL
Sequence of CDK6/cyclin D3 (Q00534 whole entry): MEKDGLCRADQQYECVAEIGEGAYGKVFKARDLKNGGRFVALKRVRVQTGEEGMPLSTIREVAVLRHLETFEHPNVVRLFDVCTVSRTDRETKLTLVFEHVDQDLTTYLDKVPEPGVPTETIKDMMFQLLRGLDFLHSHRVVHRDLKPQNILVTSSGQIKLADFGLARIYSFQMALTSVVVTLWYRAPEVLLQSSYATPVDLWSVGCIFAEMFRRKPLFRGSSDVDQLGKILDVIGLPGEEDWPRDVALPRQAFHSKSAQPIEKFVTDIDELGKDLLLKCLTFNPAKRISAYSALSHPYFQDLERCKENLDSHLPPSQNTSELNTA
Sequence of Dual specificity tyrosine-phosphorylation-regulated kinase 3 (Homo sapiens) (O43781 whole entry): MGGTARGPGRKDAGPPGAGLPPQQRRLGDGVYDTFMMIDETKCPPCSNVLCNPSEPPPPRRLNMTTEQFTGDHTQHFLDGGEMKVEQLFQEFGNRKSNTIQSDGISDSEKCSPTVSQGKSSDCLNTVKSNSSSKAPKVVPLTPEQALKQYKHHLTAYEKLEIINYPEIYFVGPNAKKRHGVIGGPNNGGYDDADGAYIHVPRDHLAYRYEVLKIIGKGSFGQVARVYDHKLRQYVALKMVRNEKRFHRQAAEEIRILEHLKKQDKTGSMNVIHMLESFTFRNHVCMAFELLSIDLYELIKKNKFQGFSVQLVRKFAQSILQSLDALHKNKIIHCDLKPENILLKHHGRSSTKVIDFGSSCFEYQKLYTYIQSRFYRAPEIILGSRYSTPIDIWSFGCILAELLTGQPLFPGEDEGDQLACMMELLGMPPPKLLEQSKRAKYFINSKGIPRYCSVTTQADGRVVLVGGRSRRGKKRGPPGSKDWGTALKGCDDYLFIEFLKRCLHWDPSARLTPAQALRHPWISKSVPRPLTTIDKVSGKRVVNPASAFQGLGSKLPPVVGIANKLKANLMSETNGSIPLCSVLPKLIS
Sequence of Cyclin-dependent kinase 1/cyclin B1 (Homo sapiens) (P06493 whole entry, looked up): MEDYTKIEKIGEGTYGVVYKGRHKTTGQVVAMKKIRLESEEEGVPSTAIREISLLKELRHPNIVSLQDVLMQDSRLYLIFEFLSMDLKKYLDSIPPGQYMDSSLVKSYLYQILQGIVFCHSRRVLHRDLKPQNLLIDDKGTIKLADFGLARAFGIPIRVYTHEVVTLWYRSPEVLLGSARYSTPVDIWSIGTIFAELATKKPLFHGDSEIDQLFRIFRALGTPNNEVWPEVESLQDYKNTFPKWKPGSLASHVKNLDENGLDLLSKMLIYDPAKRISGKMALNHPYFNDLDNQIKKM
Sequence of Cyclin-dependent kinase 1/cyclin B1 (Homo sapiens) (P14635 whole entry, looked up): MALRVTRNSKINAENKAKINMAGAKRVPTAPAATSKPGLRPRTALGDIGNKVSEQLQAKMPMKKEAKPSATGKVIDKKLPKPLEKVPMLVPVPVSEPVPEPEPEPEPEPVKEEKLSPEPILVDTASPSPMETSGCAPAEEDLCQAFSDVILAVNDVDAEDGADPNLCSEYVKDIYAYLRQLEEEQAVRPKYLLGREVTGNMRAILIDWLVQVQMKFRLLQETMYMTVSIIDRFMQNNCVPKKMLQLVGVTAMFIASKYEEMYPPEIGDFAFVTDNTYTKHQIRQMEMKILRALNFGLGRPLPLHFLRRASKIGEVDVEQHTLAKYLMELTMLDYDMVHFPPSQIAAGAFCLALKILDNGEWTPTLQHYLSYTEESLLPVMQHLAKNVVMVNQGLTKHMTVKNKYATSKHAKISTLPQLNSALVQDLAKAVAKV
Sequence of LIM domain kinase 1 (Homo sapiens) (P53667 whole entry, looked up, the tested form may be a part): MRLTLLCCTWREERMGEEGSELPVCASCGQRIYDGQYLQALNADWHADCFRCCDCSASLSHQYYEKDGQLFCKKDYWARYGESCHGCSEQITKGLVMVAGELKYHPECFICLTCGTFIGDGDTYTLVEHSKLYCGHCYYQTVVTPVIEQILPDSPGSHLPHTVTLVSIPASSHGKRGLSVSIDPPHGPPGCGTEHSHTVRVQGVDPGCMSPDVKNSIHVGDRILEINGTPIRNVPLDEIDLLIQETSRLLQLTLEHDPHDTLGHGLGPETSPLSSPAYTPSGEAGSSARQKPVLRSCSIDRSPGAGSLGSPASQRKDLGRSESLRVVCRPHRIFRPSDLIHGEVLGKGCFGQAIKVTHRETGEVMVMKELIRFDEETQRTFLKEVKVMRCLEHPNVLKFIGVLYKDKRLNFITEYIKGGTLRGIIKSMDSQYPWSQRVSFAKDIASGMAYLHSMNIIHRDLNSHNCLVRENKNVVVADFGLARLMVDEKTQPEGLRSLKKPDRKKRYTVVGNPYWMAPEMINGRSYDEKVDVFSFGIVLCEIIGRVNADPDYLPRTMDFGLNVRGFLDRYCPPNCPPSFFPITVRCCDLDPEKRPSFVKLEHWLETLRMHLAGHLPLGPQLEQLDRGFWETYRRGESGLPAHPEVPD
Sequence of Cytochrome P450 3A4 (P08684 whole entry, canonical isoform): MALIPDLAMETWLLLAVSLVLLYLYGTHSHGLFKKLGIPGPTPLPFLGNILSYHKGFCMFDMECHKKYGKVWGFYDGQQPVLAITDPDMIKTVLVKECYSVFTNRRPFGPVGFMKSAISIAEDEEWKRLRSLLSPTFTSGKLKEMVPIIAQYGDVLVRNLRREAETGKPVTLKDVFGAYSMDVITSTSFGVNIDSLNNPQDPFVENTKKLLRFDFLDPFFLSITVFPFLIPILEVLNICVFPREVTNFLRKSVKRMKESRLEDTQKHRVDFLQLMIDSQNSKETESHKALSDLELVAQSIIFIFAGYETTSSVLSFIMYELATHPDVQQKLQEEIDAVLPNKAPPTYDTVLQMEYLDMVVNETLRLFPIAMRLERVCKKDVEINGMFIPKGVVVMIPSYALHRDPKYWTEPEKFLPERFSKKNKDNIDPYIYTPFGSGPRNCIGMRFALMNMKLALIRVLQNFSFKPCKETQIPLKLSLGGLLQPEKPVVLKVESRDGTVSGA
Sequence of Cytochrome P450 1A2 (P05177 whole entry): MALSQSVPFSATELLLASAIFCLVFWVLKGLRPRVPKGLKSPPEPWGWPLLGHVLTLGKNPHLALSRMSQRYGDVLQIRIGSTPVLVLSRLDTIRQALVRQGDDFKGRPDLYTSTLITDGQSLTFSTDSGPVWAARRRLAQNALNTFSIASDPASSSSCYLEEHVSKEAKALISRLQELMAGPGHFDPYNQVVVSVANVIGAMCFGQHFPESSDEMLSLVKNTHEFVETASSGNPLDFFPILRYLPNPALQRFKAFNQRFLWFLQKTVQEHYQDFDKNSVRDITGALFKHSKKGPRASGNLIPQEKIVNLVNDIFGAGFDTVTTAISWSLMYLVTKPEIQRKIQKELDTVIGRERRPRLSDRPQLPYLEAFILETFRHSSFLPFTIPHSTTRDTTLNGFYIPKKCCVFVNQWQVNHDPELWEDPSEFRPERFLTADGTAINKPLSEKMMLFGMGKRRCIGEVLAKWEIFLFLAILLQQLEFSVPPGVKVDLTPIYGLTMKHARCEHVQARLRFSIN
Sequence of Cyclin-dependent kinase 4/cyclin D1 (P11802 whole entry): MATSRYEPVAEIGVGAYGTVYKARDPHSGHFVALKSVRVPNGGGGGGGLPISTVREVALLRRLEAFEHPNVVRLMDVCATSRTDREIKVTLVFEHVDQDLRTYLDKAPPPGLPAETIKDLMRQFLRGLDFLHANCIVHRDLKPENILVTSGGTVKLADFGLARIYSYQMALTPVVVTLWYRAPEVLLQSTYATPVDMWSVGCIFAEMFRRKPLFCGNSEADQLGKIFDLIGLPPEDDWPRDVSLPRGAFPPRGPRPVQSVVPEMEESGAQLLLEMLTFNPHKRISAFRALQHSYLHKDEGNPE
Sequence of Cyclin-dependent kinase 4/cyclin D1 (P24385 whole entry, further chain): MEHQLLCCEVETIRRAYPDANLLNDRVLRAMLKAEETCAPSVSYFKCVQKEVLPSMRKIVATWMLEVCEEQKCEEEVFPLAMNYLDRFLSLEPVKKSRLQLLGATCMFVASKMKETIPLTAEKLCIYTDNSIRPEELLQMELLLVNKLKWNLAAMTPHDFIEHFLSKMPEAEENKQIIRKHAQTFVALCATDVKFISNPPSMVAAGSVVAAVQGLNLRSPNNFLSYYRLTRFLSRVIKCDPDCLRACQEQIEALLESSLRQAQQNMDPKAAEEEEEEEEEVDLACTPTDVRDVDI

Cc1nc(NC2CCCC2)sc1-c1ccnc(Nc2ccc(N3CCOCC3)cn2)n1
Ki [1]: 4 nM
Ki (CDK6/cyclin D3): 30 nM
Ki(app) [2]: inactive
Ki(app) [3]: inactive
IC50 (Cytochrome P450 3A4): > 25000 nM
IC50 (Cytochrome P450 1A2): > 25000 nM
logD [4]: 4.4
Papp B→A [5]: 3.98 ×10⁻⁶ cm/s
efflux ratio [6]: 0.396 to 4
Vd [7]: 1.5 L/kg
Tmax [8]: 3.7 h
bioavailability [9]: 25.1 to 27%
clearance [10]: 58.3 mL/min/kg
Vd [11]: 5.6 L/kg
AUC(0-t) at 24 h [12]: 1.2 µM·h
Cmax [13]: 2300 nM
half-life [14]: 1.7 h
bioavailability [15]: 100%
half-life [16]: 5 h
MST (MV4-11 [17]): 55 days
T/C (MV4-11 [18]): 30%
TGI (MV4-11 [19]): Active
Activity (Mus musculus): Non-Toxic
inhibition [20]: Active
inhibition [21]: Active

CC(=O)c1c(C)c2cnc(Nc3ccc(N4CCNCC4)cn3)nc2n(C2CCCC2)c1=O [PALBOCICLIB]
Activity (MV4-11 [22]): 15.52%
Activity (MV4-11 [23]): 13.4%
Activity (MV4-11 [24]): 4.22%
Activity (MV4-11 [25]): 5.74%
Activity (MV4-11 [26]): 85.35%
Activity (MV4-11 [27]): 6.02%
Activity (MV4-11 [28]): 5.69%
Activity (MV4-11 [29]): Toxic
